# High-throughput results as filed in PubChem BioAssay.
# XBP1 UPR activ: adaptive UPR (XBP1) activation | activation, % at 20 µM | CHO-XBP1 luciferase reporter, IRE1-XBP1 UPR activation, luminescence; percent of tunicamycin response, DMSO as zero | 330,000 tested, 0.33% active;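 active = versus positive control, 20 µM dose yields 30% or more activation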;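 note: 100% = tunicamycin at 10 µg/mL and 0% = DMSO only wells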
#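 Material – CHO cell line with stable XBP1 luciferase reporter · Buffer or medium – F12 plus 10% FBS · Compound – single point, 20 µM final compound, 1% DMSO · Schedule – 16-18 h cell attachment at 37 °C, then 6 h compound exposure · Signal – Steady-Glo luminescence read · Benchmarks – high control tunicamycin 10 µg/mL final, low control DMSO vehicle only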
# CHOP inh: inhibitors of CHOP induction in ER stress response. CHO-K1 CHOP-promoter luciferase, tunicamycin-induced, 15-18 h. inhibition, % at 10 µM. 220,000 tested, 3.8% active. AID 2732;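 active = compounds that reduced the stress-induced luciferase reporter signal by more than about 70% of percent inhibition, limit read from the data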;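 note: 0% = tunicamycin plus vehicle and 100% = wells without tunicamycin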
# Bfl-1 A1 inh: inhibitors of the anti-apoptotic protein A1, read as caspase activation; MEF A1-2A-BIM cells, Caspase-Glo 3/7 luminescence, 3 h; percent of clofoctol response, vehicle zero; caspase activation, % (concentration not given with the values); 330,000 tested, 0.066% active;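 active = over half of replicate activation scores above 10%, or exactly half above 10 with the replicate mean above 10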
# UPR CHOP act: activators of apoptotic arm of unfolded protein response (CHOP); CHO-CHOP luciferase reporter, UPR activation, luminescence; percent of tunicamycin response over DMSO baseline; activation, % at 10 µM; 330,000 tested, 0.34% active; AID 449763;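 active = at 10 µM dose, activation of 40% or more, normalized to positive control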;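 note: 100% = tunicamycin at 10 µg/mL and 0% = DMSO alone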
#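 Dosing – one dose, 10 µM in 0.5% DMSO · System – CHO-CHOP cells, stable luciferase reporter of PERK-eIF2a-CHOP signalling · Input – 500 cells/well · Control set – tunicamycin 10 µg/mL final as positive, DMSO-only wells as negative · Timing – 6 h compound treatment, 37 °C · Measure – % activation vs tunicamycin · Technique – luminescence read with Steady-Glo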
# The depositor's hits bear a star; / = no result given. Only a selection was taken, and hits are over-represented in it overall.
SMILES,XBP1 UPR activ,CHOP inh,Bfl-1 A1 inh,UPR CHOP act
CCOc1ccc(-c2cc(NC(=O)Cn3ncc4c3-c3ccccc3OC4)on2)cc1OCC,-2,100*,0,0
OC(COc1ccc2ccccc2c1)CN1CCN(c2ccc(F)cc2)CC1 (stereo not drawn),-1,87*,0,1
CSc1ccccc1NC(=O)Nc1cccc(Cl)c1Cl,10,88*,0,2
CCOc1ccc(-c2nnc3ccc(SC(C)C)nn23)cc1,14,14,0,5
Cc1ccc2nc(NC(=O)c3ccc4c(c3)OCO4)sc2c1,3,93*,-7,5
CCc1nc2c(cnn2-c2ccc(F)cc2)c(=O)n1-c1ccc(N2CCC(C)CC2)cc1,-3,79*,-1,0
COc1cccc(-n2nnnc2SCC(=O)N2CCCc3ccccc32)c1,2,70*,0,1
CCOC(=O)c1ccccc1NC(=O)c1ccc(NS(C)(=O)=O)cc1,6,80*,-1,-1
CN(C)S(=O)(=O)c1cccc(-n2sc3ccccc3c2=O)c1,-3,93*,-2,4
O=C1C2C3C=CC(CC3)C2C(=O)N1/N=C/c1ccc(O)cc1 (stereo not drawn),-1,30,1,0
Cn1c(SCC(=O)NCc2ccc3c(c2)OCO3)nnc1-c1c[nH]c2ccccc12,-3,5,0,0
CCCCCCn1c2c(c(=N)c3c1CCC3)CCC2,-2,/,-1,-2
Cc1ccsc1/C=N/n1c(C2CCCCC2)n[nH]c1=S,0,84*,0,0
Cc1cccc(NC(=O)CSc2cccc3cccnc23)c1C,-2,/,0,2
CCOC(=O)C1C(=O)NC(SCC(=O)OC)=C(C#N)C1c1ccccc1OCC (stereo not drawn),-3,27,0,-2
C=CCNCCCOc1ccc(Cl)cc1C(C)(C)C,5,72*,1,-1
COc1cccc2cc(-c3cc(=O)oc4ccc(O)cc34)oc12,2,/,-1,1
Cc1ccc(NC(=O)CCc2ccc(S(=O)(=O)N3CCOCC3)cc2)c(C)c1,0,12,1,1
CN(C(=O)c1ccccc1)c1nc2ccccc2s1,-10,72*,-5,-2
COc1ccc2c(c1)-c1c(ssc1=S)C(C)(C)N2,5,43,-7,-2
CCOC(=O)c1c(N)sc(C(O)(C(F)(F)F)C(F)(F)F)c1-c1ccccc1,-1,105*,0,0
CC(=O)N1c2ccc3ccccc3c2C2C=CCC2C1c1ccc(Br)cc1 (stereo not drawn),/,57,1,/
CCCOC(=O)COC(=O)c1ccccc1NC(=O)c1ccccc1,-1,63,0,-3
N#C/C(=N\Nc1cccc([N+](=O)[O-])c1)C(=O)c1ccc(Br)cc1,1,79*,0,2
CC(=O)Nc1cc(Cl)c(N=Cc2ccc(O)cc2O)cc1Cl,-1,5,0,-1
SMILES,XBP1 UPR activ,CHOP inh,Bfl-1 A1 inh,UPR CHOP act
N#Cc1ccc(-c2nc3ccc(Br)cc3c(=O)n2O)cc1,-3,/,-1,1
Cc1ccccc1NC(=S)NC(NC(=O)COc1ccccc1)C(Cl)(Cl)Cl (stereo not drawn),-3,83*,0,1
CC(=O)Nc1ccc(C(=O)OCc2ccc(Cl)c(Cl)c2)cc1,0,8,-1,2
COc1cc2c(cc1OC)CN(C(=O)c1ccc(S(=O)(=O)N(C)c3ccccc3)cc1)CC2,3,39,0,2
Cc1c[n+](CC(=O)c2ccccc2)c(C)cn1,-5,/,2,1
CCC1(C)CC(CCNS(=O)(=O)c2ccc(C)cc2)(c2ccc(C)cc2)CCO1 (stereo not drawn),-6,73*,-1,-2
CN(Cc1cc(=O)[nH]c2ccccc12)C(=O)c1ccccc1,2,3,0,1
O=C(CN(Cc1ccc(F)cc1)C(=O)c1ccco1)NCc1ccc(F)cc1,-2,-9,1,-1
CC1CCCC(C)N1/N=C/C=C/c1ccccc1[N+](=O)[O-] (stereo not drawn),1,71*,0,2
Cc1ccc(N=C2SCCCN2C(=O)c2ccco2)cc1Cl,-1,80*,-1,1
O=C1COc2ccc(C(=O)COC(=O)c3sc4ccccc4c3Cl)cc2N1,47*,21,0,-2
CCCOc1ccc(C(=O)N/N=C/c2ccc(-c3ccc(S(=O)(=O)Nc4ncccn4)cc3)o2)cc1,0,9,0,1
CCOc1cc(Br)c(Br)c(C=Nc2ccc(NC(C)=O)cc2)c1O,-3,87*,2,1
O=C(OC(C(=O)NCc1ccco1)C(OC(=O)c1ccccc1)C(=O)NCc1ccco1)c1ccccc1 (stereo not drawn),-2,94*,0,0
COc1cc(NC(=O)N2CCNC2=O)cc(C(=O)Nc2cccc(C(F)(F)F)c2)c1,8,74*,2,2
COc1ccc2c(c1)-c1c(sn(-c3ccc(OC)c(OC)c3)c1=S)C(C)(C)N2,3,80*,-1,3
Cc1ccc(S(=O)(=O)Nc2nc(-c3ccccc3)cs2)cc1,-4,/,0,0
Cc1cc(C)nc(SCc2ccc(C(=O)N/N=C/c3ccc(C(=O)O)cc3)cc2)n1,-1,8,1,-1
CCc1ccc(C(=O)c2cncc(Br)c2)cc1,1,74*,0,2
S=C(NCCSCc1ccccc1Cl)Nc1ccccc1,-4,71*,-1,0
Cc1occc1C(=O)N1CCN(c2ccccc2)CC1,0,8,0,5
CCOC(=O)Cn1nnc(-c2ccc(OCC(C)C)cc2)n1,1,71*,0,0
Cc1ccc(N(CC(=O)Nc2c(C)n(C)n(-c3ccccc3)c2=O)S(C)(=O)=O)c(C)c1,0,-5,0,-1
COc1ccc2c(c1)-c1c(sn(-c3ccccc3)c1=S)C(C)(C)N2,2,70*,1,0
Cc1ccc(S(=O)(=O)N2CCC(=O)CC2)cc1,-4,/,0,0
CS(=O)(=O)c1ccc(C(=O)OCc2nnc(-c3ccccc3)o2)cc1[N+](=O)[O-],/,88*,/,/
CCOc1ccccc1N/C=C/C(=O)C(C)(C)C,0,74*,0,0
Cc1cc(C(=O)OCC(=O)Nc2cccc(S(=O)(=O)N(C)C)c2)c(C)o1,-1,5,1,2
COc1cc(C(=O)Nc2cccc(-c3nc4cc(C)cc(C)c4o3)c2)cc(OC)c1OC,/,76*,/,/
CC(C)Oc1ccccc1C1CC(=O)Nc2cc3c(cc21)OCO3 (stereo not drawn),7,/,1,-2
